According to ChEMBL document CHEMBL3865803, “Bicyclic octahydrocyclohepta[b]pyrrol-4(1H)one derivatives as novel selective anti-hepatitis C virus agents” (Eur J Med Chem, 2016):

Key:
[1] = Cytotoxicity against human Huh7.5 cells measured after 48 hrs by MTS assay; assay type: toxicity, cell-based, Huh-7; settings: for CC50 at 48 h: Huh7.5 cells; for Activity: huh-7, 48 h
How it was run: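 Parental Huh7.5 cells were treated 12 h after seeding with 8-10 dilutions of compound or DMSO (1% final) for 48 h at 37 °C. Viability was read by MTS bioreduction to formazan. CC50 is the concentration halving the MTS signal, mean ± SD of three independent experiments.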

[2] = tested on: Hepatitis C virus; assay: Antiviral activity against HCV genotype 1b infected in human Huh7/Rep-Feo1b replicon cells assessed as inhibition of viral RNA replication at 50 uM measured after 48 hrs by luciferase reporter gene assay relative to control; assay type: functional, Hepacivirus hominis; settings: Huh-7, 48 h
How it was run: (§1)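 Replicon cells (gt1b firefly luciferase; gt2a Renilla luciferase) in DMEM/10% FBS with G418, ~1 × 10^4 cells/well, dosed 12 h after seeding with 50 µM compound or DMSO (1% final) for 48 h at 37 °C. Cells were PBS-washed and luciferase read; % inhibition was taken versus DMSO-treated cells, mean±SD, n=3.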

[3] = tested on: Hepatitis C virus; assay: Antiviral activity against HCV genotype 1b infected in human Huh7/Rep-Feo1b replicon cells assessed as inhibition of viral RNA replication measured after 48 hrs by luciferase reporter gene assay; assay type: functional, cell-based, Hepacivirus hominis; settings: Huh-7, 48 h
How it was run: (§2)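 EC50 from concentration-response in replicon cells (gt1b firefly, gt2a Renilla luciferase reporter) maintained with G418. Compound added 12 h post-seeding (~1 × 10^4 cells/well), 48 h exposure, DMSO 1% final. Luciferase was compared with DMSO controls; the value is the mean ± SD of three independent 8-12 point quarter-log dilution series, calculated with CalcuSyn.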

[4] = Selectivity index, ratio of CC50 for human Huh7.5 cells to EC50 for HCV genotype 1b infected in human Huh7/Rep-Feo1b replicon cells; set-up: species or system Huh-7
[5] = tested on: Hepatitis C virus; assay: Antiviral activity against HCV genotype 2a infected in human Huh7.5-FGR-JC1-Rluc2A replicon cells assessed as inhibition of viral RNA replication at 50 uM measured after 48 hrs by luciferase reporter gene assay relative to control; assay type: functional, Hepacivirus hominis; settings: Huh-7, 48 h; how it was run: as §1
[6] = tested on: Hepatitis C virus; assay: Antiviral activity against HCV genotype 2a infected in human Huh7.5-FGR-JC1-Rluc2A replicon cells assessed as inhibition of viral RNA replication incubated for 48 hrs by luciferase reporter gene assay; assay type: functional, cell-based, Hepacivirus hominis; settings: Huh-7, 48 h; how it was run: as §2
[7] = Selectivity index, ratio of CC50 for human Huh7.5 cells to EC50 for HCV genotype 2a infected in human Huh7.5-FGR-JC1-Rluc2A replicon cells; set-up: species or system Huh-7
[8] = tested on: Hepatitis C virus; assay: Antiviral activity against Hepatitis C virus genotype 1b infected in human MH14 cells assessed as inhibition of viral RNA replication after 48 hrs by quantitative RT-PCR analysis; assay type: functional, cell-based
How it was run: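 MH-14 cells carrying HCV subgenomic replicons, in 12-well plates, were treated with a range of concentrations or DMSO 12 h after seeding. Cellular HCV RNA was quantified by qRT-PCR with HCV-specific primers, using β-actin primers as reference.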

Structure (SMILES) | CC50 at 48 h [1] | inhibition at 50 µM [2] | EC50 [3] | Ratio CC50/EC50 [4] | inhibition at 50 µM [5] | EC50 [6] | Ratio CC50/EC50 [7] | inhibition ([8]; Hepacivirus hominis) | EC50 ([8]; MH14, 48 h) | Activity [1]
CCOC(=O)[C@@H]1C[C@@H]2/C(=N/Nc3ccccc3)CCCC[C@@H]2N1S(=O)(=O)c1ccc(C)cc1 (racemic) | > 200 µM | 88% | 1.8 µM | 112.4 | 70% | 4.5 µM | 44.2 | Dose-dependent effect | 3.82 µM | –
O=C1CCCC[C@H]2[C@H](N1)[C@@H](c1ccccc1)CN2Cc1ccccc1 (racemic) | > 200 µM | 80% | 24.1 µM | >8.3 | 59% | 12.4 µM | >16.1 | – | – | 98%
O=C1CCCC[C@@H]2[C@@H]1[C@H](c1cccc(F)c1)CN2Cc1ccccc1 (racemic) | > 50 µM | 83% | 11.7 µM | >4.2 | 97% | 1.6 µM | >31.8 | – | – | 63%
CCOC(=O)[C@@H]1C[C@@H]2/C(=N/NC(N)=S)CCCC[C@@H]2N1S(=O)(=O)c1ccc(C)cc1 (racemic) | > 200 µM | 66% | 14.3 µM | 14 | 58% | 11.6 µM | 17.3 | – | – | –
